Measured values: ChEMBL document CHEMBL3351542, “Nonpeptide small molecule agonist and antagonist original leads for neuropeptide FF1 and FF2 receptors” (J Med Chem, 2014)
Values belong to the compound of their own block, whether it stands above or below them. The source made the active and inactive calls. No cut-off for these calls is given here. Square brackets hold non-standard residues; d marks the D form. Peptide text beside a SMILES is read from it. NMeF = CN[C@@H](Cc1ccccc1)C(=O)O

Key:
Homo sapiens [1] = species on record: Homo sapiens; assay: Selectivity ratio of Ki for human NPFF2 receptor to Ki for human NPFF1 receptor
[2] = target: T1, Neuropeptide FF receptor 2 (Homo sapiens, UniProt Q9Y5X5); assay: Displacement of [3H]EYF from human NPFF2 receptor expressed in CHO cells after 1 hr by liquid scintillation counting analysis; format: cell-based
T1 sequence (Q9Y5X5 whole entry): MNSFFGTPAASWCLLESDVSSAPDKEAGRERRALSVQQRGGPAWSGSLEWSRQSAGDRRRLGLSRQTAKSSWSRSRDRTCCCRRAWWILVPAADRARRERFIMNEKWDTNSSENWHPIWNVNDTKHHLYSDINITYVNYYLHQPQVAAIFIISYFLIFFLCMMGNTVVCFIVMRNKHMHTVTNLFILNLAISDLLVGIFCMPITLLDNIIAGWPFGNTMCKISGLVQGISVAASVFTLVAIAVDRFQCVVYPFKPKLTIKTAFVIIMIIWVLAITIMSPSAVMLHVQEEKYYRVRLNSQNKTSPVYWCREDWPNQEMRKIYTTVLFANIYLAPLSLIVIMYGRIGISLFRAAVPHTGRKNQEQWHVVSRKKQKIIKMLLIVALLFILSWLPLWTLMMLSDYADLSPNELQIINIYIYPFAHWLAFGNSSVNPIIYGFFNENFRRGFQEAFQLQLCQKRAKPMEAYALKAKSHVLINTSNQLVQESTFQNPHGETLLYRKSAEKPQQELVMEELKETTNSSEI

[3] = target: T2, Neuropeptide FF receptor 1 (Homo sapiens, UniProt Q9GZQ6); assay: Displacement of [3H]NPVF from human NPFF1 receptor expressed in CHO cells after 1 hr by liquid scintillation counting analysis; format: cell-based
T2 sequence (Q9GZQ6 whole entry): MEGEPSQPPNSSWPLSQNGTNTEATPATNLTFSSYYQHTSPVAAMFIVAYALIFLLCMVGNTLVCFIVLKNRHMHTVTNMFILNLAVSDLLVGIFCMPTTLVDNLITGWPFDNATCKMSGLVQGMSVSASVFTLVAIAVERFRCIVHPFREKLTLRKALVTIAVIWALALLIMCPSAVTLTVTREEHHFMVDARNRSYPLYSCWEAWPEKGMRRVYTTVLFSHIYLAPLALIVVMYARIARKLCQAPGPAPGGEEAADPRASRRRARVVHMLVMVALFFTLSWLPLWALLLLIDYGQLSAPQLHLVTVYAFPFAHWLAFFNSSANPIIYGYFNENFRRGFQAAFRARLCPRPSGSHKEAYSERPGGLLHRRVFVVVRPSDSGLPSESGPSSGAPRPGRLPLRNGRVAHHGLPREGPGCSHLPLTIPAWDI

Homo sapiens [4] = species on record: Homo sapiens; assay: Selectivity ratio of Ki for human NPFF1 receptor to Ki for human NPFF2 receptor
[5] = target: T1, Neuropeptide FF receptor 2; assay: Antagonist activity at human NPFF2 receptor expressed in CHO cells assessed as reversal of 1DMe-induced inhibition of intracellular cAMP accumulation after 10 mins by liquid scintillation counting analysis relative to control; format: functional, cell-based
[6] = target: T2, Neuropeptide FF receptor 1; assay: Antagonist activity at human NPFF1 receptor expressed in CHO cells assessed as reversal of NPVF-induced inhibition of intracellular cAMP accumulation after 10 mins by liquid scintillation counting analysis relative to control; format: functional, cell-based
[7] = target: T1, Neuropeptide FF receptor 2; assay: Agonist activity at human NPFF2 receptor expressed in CHO cells assessed as inhibition of forskolin-induced intracellular cAMP accumulation by liquid scintillation counting analysis; format: functional, cell-based
Homo sapiens [8] = species on record: Homo sapiens; assay: Selectivity for human NPFF2 receptor over human NPFF1 receptor
[9] = target: T2, Neuropeptide FF receptor 1; assay: Agonist activity at human NPFF1 receptor expressed in CHO cells assessed as inhibition of forskolin-induced intracellular cAMP accumulation by liquid scintillation counting analysis; format: functional, cell-based
Method in brief: (§1)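 Stably transfected CHO cells (200000) seeded overnight, labelled 1 h at 37 °C with [3H]adenine plus 0.1 μM adenine, rinsed in HEPES-Krebs-Ringer pH 7.4. Compound alone added with forskolin (20 μM in the added solution), IBMX and Ro-20 1724; 10 min at 37 °C, stopped with HCl. [3H]cAMP isolated on acid alumina columns, scintillation counted. Duplicates, two to four experiments.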

[10] = target: T1, Neuropeptide FF receptor 2; assay: Displacement of [125I]EYF from human NPFF2 receptor expressed in CHO cells after 1 hr by liquid scintillation counting analysis; format: cell-based
Method in brief: (§2)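 Competition binding on CHO membranes stably expressing hNPFF1-R ([125I]YVP) or hNPFF2-R ([125I]EYF). Ki reported as mean ± SEM of two to four experiments in duplicate.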

[11] = target: T2, Neuropeptide FF receptor 1; assay: Displacement of [125I]YVP from human NPFF1 receptor expressed in CHO cells after 1 hr by liquid scintillation counting analysis; format: cell-based; method in brief: as §2
[12] = target: T1, Neuropeptide FF receptor 2; assay: Agonist activity at human NPFF2 receptor expressed in CHO cells at 10 uM after 60 mins by [35S-GTPgammaS] binding assay relative to control; format: functional, cell-based
Method in brief: (§3)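 CHO cell membranes stably expressing hNPFF1-R (1.5 μg protein) or hNPFF2-R (0.7 μg). 60 min at 30 °C in 20 mM HEPES pH 7.4, 20 mM NaCl, 3 mM MgCl2, 0.1% BSA, saponin, GDP 0.1 μM (NPFF1) or 1 μM (NPFF2), 0.066 nM [35S]GTPγS; filtration, scintillation counting. Compound at 10 μM; % stimulation over basal, compared with 1DMe 10 μM. Two–four experiments in duplicate.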

[13] = target: T2, Neuropeptide FF receptor 1; assay: Agonist activity at human NPFF1 receptor expressed in CHO cells at 10 uM after 60 mins by [35S-GTPgammaS] binding assay relative to control; format: functional, cell-based; method in brief: as §3
[14] = target: T1, Neuropeptide FF receptor 2; assay: Antagonist activity at human NPFF2 receptor expressed in CHO cells assessed as inhibition of forskolin-induced intracellular cAMP accumulation at 10 to 30 uM after 10 mins by liquid scintillation counting analysis relative to control; format: functional, cell-based
Method in brief: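 At hNPFF2 CHO cells, compound alone tested at 10 and 30 μM in the forskolin-stimulated [3H]cAMP accumulation assay (10 min, 37 °C, IBMX and Ro-20 1724 present, alumina column isolation). Read-out is % inhibition of cAMP accumulation.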

[15] = target: T1, Neuropeptide FF receptor 2; assay: Agonist activity at human NPFF2 receptor expressed in CHO cells assessed as inhibition of forskolin-induced intracellular cAMP accumulation up to 1 uM by liquid scintillation counting analysis; format: functional, cell-based; method in brief: as §1
[16] = target: T2, Neuropeptide FF receptor 1; assay: Agonist activity at human NPFF1 receptor expressed in CHO cells assessed as inhibition of forskolin-induced intracellular cAMP accumulation up to 1 uM by liquid scintillation counting analysis; format: functional, cell-based; method in brief: as §1
[17] = target: T1, Neuropeptide FF receptor 2; assay: Partial agonist activity at human NPFF2 receptor expressed in CHO cells assessed as inhibition of forskolin-induced intracellular cAMP accumulation at >1 uM by liquid scintillation counting analysis; format: functional, cell-based; method in brief: as §1
[18] = target: T1, Neuropeptide FF receptor 2; assay: Antagonist activity at human NPFF2 receptor expressed in CHO cells assessed as reversal of 1DMe-induced inhibition of intracellular cAMP accumulation at 10 to 30 uM after 10 mins by liquid scintillation counting analysis relative to control; format: functional, cell-based
[19] = target: T2, Neuropeptide FF receptor 1; assay: Partial agonist activity at human NPFF1 receptor expressed in CHO cells assessed as inhibition of forskolin-induced intracellular cAMP accumulation at >1 uM by liquid scintillation counting analysis; format: functional, cell-based; method in brief: as §1

Ratio Ki (Homo sapiens [1]): 3
Ki [2]: 465 nM
Ki [3]: 151 nM
Compound: N=C(N)NCC(=O)NCC1(CCc2ccccc2)CCN(Cc2ccccc2)CC1

Compound: N=C(N)NCC(=O)NCC1(Nc2ccccc2)CCN(Cc2cccc3ccccc23)CC1
Ki [2]: 129 nM
Ratio Ki (Homo sapiens [4]): 4.2
Ki [3]: 538 nM

Compound: COc1cccc(NC2(CNC(=O)CNC(=N)N)CCN(Cc3ccccc3)CC2)c1
Ratio Ki (Homo sapiens [1]): 4.4
Ki [2]: 884 nM
Ki [3]: 201 nM

Compound: N=C(N)NCC(=O)NCC1(Cc2cccc3ccccc23)CCN(Cc2ccccc2)CC1
EC50 [5]: 645 nM
Emax [5]: 22%
Activity [6]: Dose-dependent effect
EC50 [6]: 2.6 µM
Emax [6]: 56.2%
Ki [2]: 30 nM
Ki [3]: 112 nM

Compound: N=C(N)NCC(=O)NCC1(Nc2ccccc2)CCN(Cc2ccc3ccccc3c2)CC1
Ratio Ki (Homo sapiens [1]): 3.6
Ki [2]: 504 nM
Ki [3]: 141 nM

Compound: N=C(N)NCCNC(=O)C1(Nc2ccccc2)CCN(Cc2ccccc2)CC1
Activity [6]: Dose-dependent effect
EC50 [6]: 3.52 µM
Emax [6]: 68%
Ki [2]: 1430 nM
Ki [3]: 81 nM

EC50 [7]: > 1000 nM
Ki [2]: 84 nM
Ki [3]: 417 nM
Compound: N=C(N)NCC(=O)NCC1(Cc2ccccc2)CCN(Cc2ccccc2)CC1

Ratio Ki (Homo sapiens [1]): 6.9
Ki [2]: 3500 nM
Ki [3]: 511 nM
Compound: N=C(N)NCC(=O)NCC1(c2ccccc2)CCN(Cc2ccccc2)CC1

Selectivity ratio (Homo sapiens [8]): 1.2
Compound: H-SLNFEELKDWGPKNVIKMSTPAVNKMPHSFANLPLRF-NH2

Compound: COC(=O)c1ccc(CN2CCC(CNC(=O)CNC(=N)N)(Nc3ccccc3)CC2)cc1
Ratio Ki (Homo sapiens [1]): 4.5
Ki [2]: 1510 nM
Ki [3]: 340 nM

Compound: N=C(N)NCC(=O)NCC1(Nc2cccc3ccccc23)CCN(Cc2ccccc2)CC1
EC50 [9]: > 10 µM
Ki [2]: 309 nM
Ki [3]: 94 nM

Compound: CN1CCC(CNC(=N)N)(Nc2ccccc2)CC1
Ki [10]: > 5000 nM
Ki [11]: > 5000 nM

Ki [10]: 1050 nM
Ki [11]: 487 nM
Emax [12]: 184%
Emax [13]: 36%
Compound: N=C(N)NCCC[C@H](N)C(=O)NCC1(Nc2ccccc2)CCN(Cc2ccccc2)CC1

Ki [10]: 304 nM
Ki [11]: 479 nM
Ratio Ki (Homo sapiens [4]): 1.6
Compound: N=C(N)NCCC[C@H](N)C(=O)NCC1(Nc2ccccc2)CCN(Cc2ccc3ccccc3c2)CC1

Compound: CN1CCC(CNC(=O)[C@@H](N)CCCNC(=N)N)(Nc2ccccc2)CC1
Ki [10]: > 5000 nM
Ki [11]: > 5000 nM

Compound: N=C(N)NCC(=O)NCC1(Nc2ccccc2)CCN(Cc2ccc(Br)cc2)CC1
Ratio Ki (Homo sapiens [1]): 4
Ki [2]: 454 nM
Ki [3]: 112 nM

Compound: N=C(N)NCC(=O)NCC1(Nc2ccccc2)CCN(CC2CCCCC2)CC1
Ki [2]: 298 nM
Ratio Ki (Homo sapiens [4]): 5.5
Ki [3]: 1640 nM

Selectivity ratio (Homo sapiens [8]): 10.7
Compound: CC(C)C[C@H](NC(=O)[C@H](Cc1ccccc1)NC(=O)[C@H](C)NC(=O)[C@H](CCC(N)=O)NC(=O)[C@@H](N)CO)C(=O)N[C@@H](Cc1ccccc1)C(=O)N[C@@H](CCC(N)=O)C(=O)N1CCC[C@H]1C(=O)N[C@@H](CCC(N)=O)C(=O)N[C@@H](CCCNC(=N)N)C(=O)N[C@@H](Cc1ccccc1)C(N)=O

Ki [2]: 82 nM
Ratio Ki (Homo sapiens [4]): 5.3
Ki [3]: 432 nM
Compound: N=C(N)NCC(=O)NCC1(Cc2ccc(Cl)c(Cl)c2)CCN(Cc2ccccc2)CC1

Compound: N=C(N)NCC(=O)NCC1(Nc2ccccc2)CCN(CCc2ccccc2)CC1
Ki [2]: 330 nM
Ratio Ki (Homo sapiens [4]): 3.2
Ki [3]: 1060 nM

Ki [10]: 1690 nM
Ki [11]: 2910 nM
Compound: N=C(N)NCCC[C@H](N)C(=O)NCC1(Nc2ccccc2)CCN(CCc2ccccc2)CC1

Compound: N=C(N)NCC(=O)NCC1(Nc2ccccc2)CCN(Cc2ccccc2)CC1
Emax [14]: 20%
Activity [15]: Active
Activity [16]: Active
Activity [17]: inactive
EC50 [6]: 22 µM
Emax [6]: 83%
Ki [2]: 405 nM
inhibition [18]: Active
Activity [19]: inactive
Ki [3]: 319 nM

Selectivity ratio (Homo sapiens [8]): 10.1
Compound: H-AGEGLSSPFWSLAAPQRF-NH2

Ki [10]: 6620 nM
Ki [11]: 1880 nM
Compound: N=C(N)NCC1(Nc2ccccc2)CCN(Cc2ccccc2)CC1

Compound: N=C(N)NCC(=O)NCC1(Nc2ccc(Cl)c(Cl)c2)CCN(Cc2ccccc2)CC1
Ratio Ki (Homo sapiens [1]): 2.1
Ki [2]: 409 nM
Ki [3]: 191 nM

Compound: N=C(N)NCC(=O)NCC1(Nc2ccccc2)CCNCC1
Ki [2]: 2760 nM
Ki [3]: 15100 nM

Ki ([11]; cho): 4 nM
Compound: CC(C)C[C@H](NC(=O)[C@H](N)Cc1ccc(O)cc1)C(=O)N(C)[C@@H](Cc1ccccc1)C(=O)N[C@@H](CCC(N)=O)C(=O)N1CCC[C@H]1C(=O)N[C@@H](CCC(N)=O)C(=O)N[C@@H](CCCNC(=N)N)C(=O)N[C@@H](Cc1ccccc1)C(N)=O (H-[dY]L[NMeF]QPQRF-NH2)

Compound: COc1cc(NC2(CNC(=O)CNC(=N)N)CCN(Cc3ccccc3)CC2)cc(OC)c1
EC50 [9]: > 10 µM
Ki [2]: 987 nM
Ki [3]: 114 nM

Ki [2]: 205 nM
Ratio Ki (Homo sapiens [4]): 1.5
Ki [3]: 316 nM
Compound: N=C(N)NCC(=O)NCC1(Cc2ccc3ccccc3c2)CCN(Cc2ccccc2)CC1

Ratio Ki (Homo sapiens [1]): 3
Ki [2]: 910 nM
Ki [3]: 296 nM
Compound: N=C(N)NCC(=O)NCC1(Cc2ccc(-c3ccccc3)cc2)CCN(Cc2ccccc2)CC1

Compound: N=C(N)NCC1(Nc2ccccc2)CCN(CCc2ccccc2)CC1
Ki [10]: 2770 nM
Ki [11]: 2960 nM

Compound: N=C(N)NCCC[C@H](N)C(=O)NCC1CCN(Cc2ccccc2)CC1
Ki [10]: 7580 nM
Ki [11]: > 5000 nM

Compound: N=C(N)NCCC(=O)NCC1(Nc2ccccc2)CCN(Cc2ccccc2)CC1
Ratio Ki (Homo sapiens [1]): 6
Ki [2]: 2910 nM
Ki [3]: 441 nM
